One molecule from ChEMBL document CHEMBL1147807, “Identification of 2-acylaminothiophene-3-carboxamides as potent inhibitors of FLT3” (Bioorg Med Chem Lett, 2006) can be followed below.

Usually pIC50 stands for −log10 of the IC50, conventionally taken in molar units. Low readings indicate a large IC50, high ones a small IC50. Broadly, the inhibition is the drop in the measured response relative to a control, in per cent.

SMILES strings stand for the structures. pIC50: −log10 of the molar value.

The test system of one assay is MV4-11. As to the kind of experiment: Antiproliferative activity against human MV4-11 cells.
Assay [1] addresses Tyrosine-protein kinase ABL1 (Homo sapiens) (UniProt P00519). As to the kind of experiment: Inhibition of human Abl kinase at 3 uM in presence of 10 uM ATP. In short, it runs like this:
(§1)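 Selectivity panel run at a single compound concentration of 3 µM with 10 µM ATP. Read-out is % inhibition of each kinase. Values are averages of duplicate experiments.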

Assay [2] has as its target Tyrosine-protein kinase ABL2 (Homo sapiens) (UniProt P42684). Briefly: Inhibition of human Arg kinase at 3 uM in presence of 10 uM ATP. In short, it runs like this:
as §1

For assay [3], the target named is Tyrosine-protein kinase BTK (Homo sapiens) (UniProt Q06187). Briefly: Inhibition of human BTK kinase at 3 uM in presence of 10 uM ATP. In short, it runs like this: as §1
Sequence of Tyrosine-protein kinase BTK (Homo sapiens) (Q06187 whole entry): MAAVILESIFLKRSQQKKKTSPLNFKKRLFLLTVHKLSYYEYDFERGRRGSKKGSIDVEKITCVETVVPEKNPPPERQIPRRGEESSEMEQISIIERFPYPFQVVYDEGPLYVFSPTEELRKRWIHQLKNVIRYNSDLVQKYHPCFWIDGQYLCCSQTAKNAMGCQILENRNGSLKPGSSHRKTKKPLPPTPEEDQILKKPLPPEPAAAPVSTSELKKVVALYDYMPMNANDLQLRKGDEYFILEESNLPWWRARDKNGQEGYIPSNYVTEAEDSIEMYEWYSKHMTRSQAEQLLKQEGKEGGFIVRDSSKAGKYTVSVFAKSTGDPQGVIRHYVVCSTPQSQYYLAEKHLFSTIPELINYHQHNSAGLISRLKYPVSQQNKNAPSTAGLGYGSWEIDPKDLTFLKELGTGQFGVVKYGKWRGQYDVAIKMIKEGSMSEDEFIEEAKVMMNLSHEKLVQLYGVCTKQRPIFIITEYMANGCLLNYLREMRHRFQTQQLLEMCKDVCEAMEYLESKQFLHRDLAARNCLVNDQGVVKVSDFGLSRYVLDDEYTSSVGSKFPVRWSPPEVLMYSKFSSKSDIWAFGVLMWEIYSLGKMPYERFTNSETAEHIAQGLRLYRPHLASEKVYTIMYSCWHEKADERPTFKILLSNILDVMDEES
The target in assay [4] is Cyclin-dependent kinase 7/ cyclin H (Homo sapiens) (UniProt P51946+P50613). Briefly: Inhibition of human CDK7/cyclin H/MAT1 at 3 uM in presence of 10 uM ATP. It counts as protein-complex assay. In short, it runs like this: as §1
The target of assay [5] is Mitogen-activated protein kinase 10 (Homo sapiens) (UniProt P53779). As to the kind of experiment: Inhibition of human JNK3 at 3 uM in presence of 10 uM ATP. In short, it runs like this: as §1
Sequence of Mitogen-activated protein kinase 10 (Homo sapiens) (P53779 whole entry): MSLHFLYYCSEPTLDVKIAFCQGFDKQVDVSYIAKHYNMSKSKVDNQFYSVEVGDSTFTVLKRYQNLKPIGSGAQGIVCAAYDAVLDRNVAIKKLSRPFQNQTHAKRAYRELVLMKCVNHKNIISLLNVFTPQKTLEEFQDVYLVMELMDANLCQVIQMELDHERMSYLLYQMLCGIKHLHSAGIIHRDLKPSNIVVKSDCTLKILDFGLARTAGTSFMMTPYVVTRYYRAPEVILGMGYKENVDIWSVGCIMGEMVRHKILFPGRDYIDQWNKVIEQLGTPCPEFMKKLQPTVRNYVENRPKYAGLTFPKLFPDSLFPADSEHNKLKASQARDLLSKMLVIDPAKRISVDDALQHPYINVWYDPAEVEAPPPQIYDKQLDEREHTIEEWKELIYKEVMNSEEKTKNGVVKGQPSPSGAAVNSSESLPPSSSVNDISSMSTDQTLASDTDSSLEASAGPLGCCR
The target in assay [6] is Tyrosine-protein kinase Lyn (Homo sapiens) (UniProt P07948). Briefly: Inhibition of human Lyn at 3 uM in presence of 10 uM ATP. In a few lines:
as §1

Assay [7] deals with T1, Serine/threonine-protein kinase D2 (Homo sapiens) (UniProt Q9BZL6).
T1 sequence (whole entry): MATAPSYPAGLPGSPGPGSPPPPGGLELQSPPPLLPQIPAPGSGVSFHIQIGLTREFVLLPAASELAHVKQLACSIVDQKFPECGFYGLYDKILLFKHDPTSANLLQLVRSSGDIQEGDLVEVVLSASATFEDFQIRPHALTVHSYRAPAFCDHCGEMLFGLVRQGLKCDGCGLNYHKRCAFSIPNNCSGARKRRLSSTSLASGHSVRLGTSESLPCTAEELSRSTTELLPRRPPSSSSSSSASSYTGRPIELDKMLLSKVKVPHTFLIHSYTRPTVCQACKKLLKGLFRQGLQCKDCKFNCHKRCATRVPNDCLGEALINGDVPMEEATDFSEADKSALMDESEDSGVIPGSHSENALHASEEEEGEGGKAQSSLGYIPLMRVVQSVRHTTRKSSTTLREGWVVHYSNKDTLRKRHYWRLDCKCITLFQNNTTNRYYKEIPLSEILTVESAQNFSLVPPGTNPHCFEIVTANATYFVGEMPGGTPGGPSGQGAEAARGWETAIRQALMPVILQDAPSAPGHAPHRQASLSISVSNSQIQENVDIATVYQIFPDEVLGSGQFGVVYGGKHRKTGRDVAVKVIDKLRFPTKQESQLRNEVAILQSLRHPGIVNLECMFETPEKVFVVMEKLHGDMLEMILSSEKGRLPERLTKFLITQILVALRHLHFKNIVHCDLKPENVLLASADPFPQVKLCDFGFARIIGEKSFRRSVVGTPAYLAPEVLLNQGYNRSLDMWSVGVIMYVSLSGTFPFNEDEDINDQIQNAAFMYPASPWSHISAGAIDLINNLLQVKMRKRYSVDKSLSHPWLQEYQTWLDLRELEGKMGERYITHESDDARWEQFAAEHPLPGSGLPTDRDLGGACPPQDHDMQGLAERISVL
Briefly: Inhibition of human PKD2 at 3 uM in presence of 10 uM ATP. In a few lines: as §1

Assay [8] deals with Ribosomal protein S6 kinase alpha-1 (Homo sapiens) (UniProt Q15418). Briefly: Inhibition of human Rsk1 at 3 uM in presence of 10 uM ATP. In short, it runs like this: as §1
Sequence of Ribosomal protein S6 kinase alpha-1 (Homo sapiens) (Q15418 whole entry): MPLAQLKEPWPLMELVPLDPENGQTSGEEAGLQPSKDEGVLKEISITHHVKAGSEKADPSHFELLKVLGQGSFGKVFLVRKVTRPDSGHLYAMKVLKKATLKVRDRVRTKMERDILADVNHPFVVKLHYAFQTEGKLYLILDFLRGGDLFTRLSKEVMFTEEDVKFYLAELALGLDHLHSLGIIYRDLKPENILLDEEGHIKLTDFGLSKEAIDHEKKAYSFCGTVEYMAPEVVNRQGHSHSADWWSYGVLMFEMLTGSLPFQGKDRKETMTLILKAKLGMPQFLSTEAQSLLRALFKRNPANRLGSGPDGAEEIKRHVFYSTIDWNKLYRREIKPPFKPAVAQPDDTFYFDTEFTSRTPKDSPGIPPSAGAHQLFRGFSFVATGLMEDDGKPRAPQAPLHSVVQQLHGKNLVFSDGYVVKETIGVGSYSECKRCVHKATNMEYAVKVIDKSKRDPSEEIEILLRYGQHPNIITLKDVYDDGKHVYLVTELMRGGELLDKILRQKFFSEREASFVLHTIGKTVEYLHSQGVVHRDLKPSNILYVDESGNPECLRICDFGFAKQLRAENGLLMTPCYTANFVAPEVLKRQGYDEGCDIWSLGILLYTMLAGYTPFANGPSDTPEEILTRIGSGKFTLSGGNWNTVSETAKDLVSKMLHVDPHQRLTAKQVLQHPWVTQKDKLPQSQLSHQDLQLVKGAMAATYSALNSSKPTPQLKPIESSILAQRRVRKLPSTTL
The target of assay [9] is BDNF/NT-3 growth factors receptor (Homo sapiens) (UniProt Q16620). Briefly: Inhibition of human TrkB at 3 uM in presence of 10 uM ATP. In short, it runs like this:
as §1

Assay [10] deals with T2, Receptor-type tyrosine-protein kinase FLT3 (Homo sapiens, UniProt P36888).
T2 sequence (P36888 whole entry): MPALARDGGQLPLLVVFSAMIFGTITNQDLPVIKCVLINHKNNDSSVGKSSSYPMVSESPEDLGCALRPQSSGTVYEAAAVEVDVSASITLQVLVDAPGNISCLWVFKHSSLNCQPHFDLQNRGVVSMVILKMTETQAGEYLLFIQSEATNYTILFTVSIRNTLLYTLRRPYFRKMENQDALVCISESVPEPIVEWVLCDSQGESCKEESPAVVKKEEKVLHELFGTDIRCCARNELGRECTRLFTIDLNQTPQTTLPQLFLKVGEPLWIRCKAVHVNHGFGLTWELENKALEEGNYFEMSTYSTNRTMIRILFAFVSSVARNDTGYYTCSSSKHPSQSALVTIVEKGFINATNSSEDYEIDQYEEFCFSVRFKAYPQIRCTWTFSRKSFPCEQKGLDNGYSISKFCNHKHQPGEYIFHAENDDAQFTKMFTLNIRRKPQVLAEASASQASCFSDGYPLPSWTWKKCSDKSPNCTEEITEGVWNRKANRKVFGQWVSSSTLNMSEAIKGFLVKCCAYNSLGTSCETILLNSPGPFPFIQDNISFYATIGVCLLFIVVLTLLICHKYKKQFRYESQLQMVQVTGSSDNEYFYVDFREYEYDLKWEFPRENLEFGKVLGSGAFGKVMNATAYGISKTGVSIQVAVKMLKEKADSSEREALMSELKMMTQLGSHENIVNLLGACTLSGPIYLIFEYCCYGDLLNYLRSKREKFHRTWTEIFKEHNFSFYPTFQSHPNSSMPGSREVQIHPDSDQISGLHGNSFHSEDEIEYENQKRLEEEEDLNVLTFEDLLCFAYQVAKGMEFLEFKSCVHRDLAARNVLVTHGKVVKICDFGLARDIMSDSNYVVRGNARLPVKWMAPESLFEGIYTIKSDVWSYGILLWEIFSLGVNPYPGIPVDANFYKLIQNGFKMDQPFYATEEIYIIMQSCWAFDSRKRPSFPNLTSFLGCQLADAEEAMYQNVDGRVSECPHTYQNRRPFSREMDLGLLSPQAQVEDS
Briefly: Inhibition of FLT3.

Sequence of Tyrosine-protein kinase ABL2 (Homo sapiens) (P42684 whole entry): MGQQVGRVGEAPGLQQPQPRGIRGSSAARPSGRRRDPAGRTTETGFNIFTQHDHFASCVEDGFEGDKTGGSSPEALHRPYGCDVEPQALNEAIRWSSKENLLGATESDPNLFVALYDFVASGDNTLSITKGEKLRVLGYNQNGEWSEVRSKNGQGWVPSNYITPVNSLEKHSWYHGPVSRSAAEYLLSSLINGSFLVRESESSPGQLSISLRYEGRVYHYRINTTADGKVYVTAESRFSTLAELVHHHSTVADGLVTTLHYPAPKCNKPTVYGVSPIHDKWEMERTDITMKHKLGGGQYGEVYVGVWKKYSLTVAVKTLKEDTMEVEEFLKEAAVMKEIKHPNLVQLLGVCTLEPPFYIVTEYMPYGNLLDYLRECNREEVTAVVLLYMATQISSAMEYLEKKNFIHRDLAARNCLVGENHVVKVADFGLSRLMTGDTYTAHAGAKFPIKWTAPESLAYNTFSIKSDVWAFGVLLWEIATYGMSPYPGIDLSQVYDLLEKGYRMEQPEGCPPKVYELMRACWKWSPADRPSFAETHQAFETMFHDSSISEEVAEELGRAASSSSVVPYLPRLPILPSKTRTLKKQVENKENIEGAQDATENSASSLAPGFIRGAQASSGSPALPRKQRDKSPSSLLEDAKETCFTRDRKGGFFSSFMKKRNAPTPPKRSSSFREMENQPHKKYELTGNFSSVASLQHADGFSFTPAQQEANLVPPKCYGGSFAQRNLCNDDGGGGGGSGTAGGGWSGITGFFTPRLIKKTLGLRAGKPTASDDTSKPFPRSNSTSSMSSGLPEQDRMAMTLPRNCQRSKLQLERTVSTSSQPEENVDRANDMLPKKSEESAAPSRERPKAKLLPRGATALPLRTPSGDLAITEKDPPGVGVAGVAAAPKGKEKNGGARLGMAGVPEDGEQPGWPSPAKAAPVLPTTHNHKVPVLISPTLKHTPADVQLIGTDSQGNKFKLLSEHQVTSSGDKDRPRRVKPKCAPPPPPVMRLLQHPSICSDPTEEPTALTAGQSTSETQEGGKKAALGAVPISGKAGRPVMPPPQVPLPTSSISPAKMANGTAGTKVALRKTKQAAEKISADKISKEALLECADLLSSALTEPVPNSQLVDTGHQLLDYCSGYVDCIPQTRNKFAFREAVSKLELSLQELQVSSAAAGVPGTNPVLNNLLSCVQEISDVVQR
Sequence of BDNF/NT-3 growth factors receptor (Homo sapiens) (Q16620 32-822 limits assumed): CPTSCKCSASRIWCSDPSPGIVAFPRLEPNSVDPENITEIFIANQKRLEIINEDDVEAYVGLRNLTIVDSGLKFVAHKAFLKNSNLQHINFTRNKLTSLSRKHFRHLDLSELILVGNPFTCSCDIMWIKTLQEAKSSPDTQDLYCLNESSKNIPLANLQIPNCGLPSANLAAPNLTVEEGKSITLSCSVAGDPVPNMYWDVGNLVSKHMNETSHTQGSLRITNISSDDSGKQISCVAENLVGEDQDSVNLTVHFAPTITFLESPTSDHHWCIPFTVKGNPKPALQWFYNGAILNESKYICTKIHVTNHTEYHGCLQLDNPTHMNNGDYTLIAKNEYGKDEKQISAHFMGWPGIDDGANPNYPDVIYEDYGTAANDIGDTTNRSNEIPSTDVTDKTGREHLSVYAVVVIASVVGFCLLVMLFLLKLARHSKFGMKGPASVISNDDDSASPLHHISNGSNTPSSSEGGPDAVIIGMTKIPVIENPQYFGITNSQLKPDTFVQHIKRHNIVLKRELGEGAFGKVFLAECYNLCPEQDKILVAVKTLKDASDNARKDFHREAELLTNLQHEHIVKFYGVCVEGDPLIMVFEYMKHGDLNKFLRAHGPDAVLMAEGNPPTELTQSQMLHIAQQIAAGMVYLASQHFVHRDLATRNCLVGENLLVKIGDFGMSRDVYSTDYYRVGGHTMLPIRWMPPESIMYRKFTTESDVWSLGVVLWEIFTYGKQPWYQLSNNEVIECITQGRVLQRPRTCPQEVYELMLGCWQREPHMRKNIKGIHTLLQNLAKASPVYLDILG
Sequence of Tyrosine-protein kinase Lyn (Homo sapiens) (P07948 2-512 limits assumed): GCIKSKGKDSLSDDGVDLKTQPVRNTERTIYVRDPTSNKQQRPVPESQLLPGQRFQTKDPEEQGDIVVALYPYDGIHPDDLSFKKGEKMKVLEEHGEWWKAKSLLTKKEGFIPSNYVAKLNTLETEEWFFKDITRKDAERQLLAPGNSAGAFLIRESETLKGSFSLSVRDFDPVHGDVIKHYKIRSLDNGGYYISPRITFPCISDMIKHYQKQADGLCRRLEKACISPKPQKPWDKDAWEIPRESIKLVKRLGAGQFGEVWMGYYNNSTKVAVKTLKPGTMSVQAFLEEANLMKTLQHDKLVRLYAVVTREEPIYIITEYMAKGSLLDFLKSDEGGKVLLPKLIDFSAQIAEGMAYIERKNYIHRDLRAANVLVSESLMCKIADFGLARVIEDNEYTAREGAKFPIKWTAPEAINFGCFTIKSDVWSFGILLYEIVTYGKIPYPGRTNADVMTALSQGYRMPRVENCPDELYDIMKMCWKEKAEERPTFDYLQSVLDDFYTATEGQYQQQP

`COc1ccc(C(=O)Nc2sc3c(c2C(N)=O)CCCC3)cc1OC`: the figures for the pIC50 (in the assay on MV4-11; in assay [10]) were 6.47 and 7.38, respectively. Moreover, the inhibition in assay [1] is 21%; in assay [2], 49%; in assay [3] it was 14%; in assay [4], -1%; in assay [5], -6%; in assay [6] it was 21%. The values for the inhibition in assay [7], in assay [8] and in assay [9] were -7%, 3% and 39%, respectively.
